In ChEMBL document CHEMBL2062414, “Selected chromone derivatives as inhibitors of monoamine oxidase” (Bioorg Med Chem Lett, 2012):

Tests used:
[1] = target: T1, Amine oxidase [flavin-containing] B (Homo sapiens, UniProt P27338); assay: Reversible inhibition of recombinant human MAO-B assessed as recovered enzyme activity measuring residual rate of 4-hydroxyquinoline formation at 10 times IC50 preincubated for 30 mins followed by dilution to 0.1 time IC50 measured after 20 mins
T1 sequence (P27338 whole entry): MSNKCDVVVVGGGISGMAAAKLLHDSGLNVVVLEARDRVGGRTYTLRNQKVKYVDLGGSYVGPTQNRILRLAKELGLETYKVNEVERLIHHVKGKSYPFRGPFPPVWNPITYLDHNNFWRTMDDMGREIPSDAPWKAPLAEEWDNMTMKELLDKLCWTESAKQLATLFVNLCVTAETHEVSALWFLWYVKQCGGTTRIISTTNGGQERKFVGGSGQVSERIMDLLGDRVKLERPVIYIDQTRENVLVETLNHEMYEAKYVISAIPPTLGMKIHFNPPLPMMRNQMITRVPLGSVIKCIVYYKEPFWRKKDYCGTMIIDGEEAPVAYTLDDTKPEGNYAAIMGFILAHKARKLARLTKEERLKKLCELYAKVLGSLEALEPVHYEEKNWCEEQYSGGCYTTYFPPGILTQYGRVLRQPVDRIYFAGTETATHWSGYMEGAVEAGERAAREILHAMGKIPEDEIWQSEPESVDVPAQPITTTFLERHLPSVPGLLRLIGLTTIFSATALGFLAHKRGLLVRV

Homo sapiens = species: Homo sapiens; assay: Selectivity ratio of IC50 for recombinant human MAO-A to IC50 for recombinant human MAO-B
In short: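 This is a selectivity index for MAO-B, computed as IC50(MAO-A)/IC50(MAO-B). Both IC50s were measured fluorometrically on recombinant human enzymes as kynuramine conversion to 4-hydroxyquinoline, in triplicate.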

[2] = target: T2, Amine oxidase [flavin-containing] A (Homo sapiens, UniProt P21397); assay: Inhibition of recombinant human MAO-A assessed as inhibition of kynuramine to 4-hydroxyquinoline conversion after 20 mins by fluorometry
T2 sequence (P21397 whole entry): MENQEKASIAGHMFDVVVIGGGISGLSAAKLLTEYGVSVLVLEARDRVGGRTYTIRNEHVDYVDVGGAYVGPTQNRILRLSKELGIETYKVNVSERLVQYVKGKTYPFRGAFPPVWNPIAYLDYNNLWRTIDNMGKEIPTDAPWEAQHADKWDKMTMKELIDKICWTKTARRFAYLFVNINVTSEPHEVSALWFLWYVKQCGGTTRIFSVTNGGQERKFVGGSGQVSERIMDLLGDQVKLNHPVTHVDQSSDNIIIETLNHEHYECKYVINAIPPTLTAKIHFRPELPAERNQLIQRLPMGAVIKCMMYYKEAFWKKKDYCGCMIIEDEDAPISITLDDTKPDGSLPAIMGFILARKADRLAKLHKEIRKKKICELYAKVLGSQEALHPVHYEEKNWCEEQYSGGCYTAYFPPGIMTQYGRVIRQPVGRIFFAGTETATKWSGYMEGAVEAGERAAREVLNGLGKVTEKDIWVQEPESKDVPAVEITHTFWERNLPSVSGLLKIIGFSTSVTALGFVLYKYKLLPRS
In short: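 Recombinant human MAO-A was incubated with the mixed MAO-A/B substrate kynuramine. Activity was read fluorometrically as formation of 4-hydroxyquinoline. IC50 values are given as mean ± SD of triplicate determinations.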

[3] = target: T1, Amine oxidase [flavin-containing] B; assay: Inhibition of recombinant human MAO-B assessed as inhibition of kynuramine to 4-hydroxyquinoline conversion after 20 mins by fluorometry

SMILES | Activity [1] [%] | Ratio IC50 (Homo sapiens) | IC50 [2] [µM] | IC50 [3] [µM]
O=c1ccoc2cccc(OCc3ccccc3)c12 |  | 18 | 143 | 8.03
CC(=O)c1c(O)cccc1OCc1ccc(Br)cc1 |  | 53 |  | 
CC(=O)c1c(O)cccc1OCc1cccc(Br)c1 |  | 17 |  | 
O=Cc1coc2ccccc2c1=O |  | 1 | 28.9 | 23.5
CC(=O)c1cc(OCc2ccc(Br)cc2)ccc1O |  | 17 |  | 
O=c1ccoc2ccccc12 [CHROMONE] |  | 1 | 39.9 | 54.9
O=c1ccoc2cccc(OCc3ccc(Br)cc3)c12 |  | 12 | 52.9 | 4.34
O=C1CC(O)Oc2cccc(OCc3ccc(Br)cc3)c21 (centres undefined) |  | 1.4 | 60.6 | 44.8
CC(=O)c1ccc(OCc2ccc(Br)cc2)cc1O |  | 569 |  | 

Second part, the molecule after the results:

Activity [1] [%] | Ratio IC50 (Homo sapiens) | IC50 [2] [µM] | IC50 [3] [µM] | SMILES
68 | 3950 |  |  | CC(=O)c1ccc(OCc2cccc(Br)c2)cc1O
 | 34 |  |  | CC(=O)c1cc(OCc2cccc(Br)c2)ccc1O
68 |  | 1.53 |  | O=C1CC(O)Oc2ccc(OCc3cccc(Br)c3)cc21 (centres undefined)
68 | 371 | 1.04 | 0.0028 | O=C(O)c1coc2ccc(OCc3cccc(Br)c3)cc2c1=O
 | 83 | 6.46 | 0.0774 | COC(=O)c1coc2ccc(OCc3cccc(Br)c3)cc2c1=O
 | 595 | 2.2 | 0.0037 | O=Cc1coc2ccc(OCc3cccc(Br)c3)cc2c1=O
